Laboratory results: ChEMBL document CHEMBL4145474, “Discovery of novel piperonyl derivatives as diapophytoene desaturase inhibitors for the treatment of methicillin-, vancomycin- and linezolid-resistant Staphylococcus aureus infections” (Eur J Med Chem, 2018)
pIC50: −log10 of the molar value. Activity calls are given as the source filed them. The calls are words filed in the database; no cut-off is given here.

Experiments:
Staphylococcus aureus [1] = assay: Inhibition of pigmentation in vancomycin-intermediate methicillin-resistant Staphylococcus aureus Mu50 after 48 hrs by spectrophotometric method; format: functional, organism-based; conditions: Mu50, 48 h
Procedure, shortened: (§1)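 Bacteria grown in 4 mL TSB for 48 h at 37 °C with compound serially diluted from DMSO, in duplicate; DMSO vehicle control and non-pigmented CrtN mutant as reference. Cells from 3 mL of culture washed twice with 0.01 M PBS and pigment extracted into methanol. Absorbance read at 450 nm; IC50 fitted from the concentration series.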

[2] = molecular target: T1, 4,4'-diapophytoene desaturase (4,4'-diaponeurosporene-forming) (Staphylococcus aureus (strain Newman)) (UniProt O07855); assay: Inhibition of CrtN in wild type Staphylococcus aureus Newman assessed as decrease in bacterial survival after 6 hrs by human whole blood killing assay relative to control; conditions: Staphylococcus aureus subsp. aureus str. Newman
T1 sequence (whole entry): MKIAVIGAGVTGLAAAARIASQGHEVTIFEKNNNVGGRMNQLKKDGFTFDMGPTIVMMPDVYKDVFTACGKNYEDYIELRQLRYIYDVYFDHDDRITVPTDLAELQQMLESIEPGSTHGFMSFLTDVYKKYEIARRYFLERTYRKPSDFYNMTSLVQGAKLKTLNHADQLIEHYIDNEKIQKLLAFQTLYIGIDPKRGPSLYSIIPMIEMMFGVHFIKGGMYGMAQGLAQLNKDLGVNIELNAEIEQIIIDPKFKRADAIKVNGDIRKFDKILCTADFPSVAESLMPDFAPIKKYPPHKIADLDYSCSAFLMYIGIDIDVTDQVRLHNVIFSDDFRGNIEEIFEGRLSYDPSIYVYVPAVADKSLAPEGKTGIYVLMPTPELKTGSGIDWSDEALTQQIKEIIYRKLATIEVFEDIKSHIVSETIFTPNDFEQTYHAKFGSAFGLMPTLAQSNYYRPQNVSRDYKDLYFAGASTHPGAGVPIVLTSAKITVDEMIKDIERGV
Procedure, shortened: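 Tubes were incubated 6 h at 37 °C, then serial dilutions were plated on TSA to count surviving CFU. Two independent experiments, compared against vehicle.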

[3] = molecular target: T1, 4,4'-diapophytoene desaturase (4,4'-diaponeurosporene-forming) (Staphylococcus aureus (strain Newman)); assay: Inhibition of CrtN in methicillin-resistant Staphylococcus aureus USA400 MW2 assessed as bacterial survival at 1 uM after 24 hrs by H2O2 killing assay (reference value: 26.33%)
Staphylococcus aureus [4] = assay: Inhibition of pigmentation in methicillin-resistant Staphylococcus aureus USA300 LAC after 48 hrs by spectrophotometric method; format: functional, organism-based; procedure, shortened: as §1
[5] = molecular target: Voltage-gated inwardly rectifying potassium channel KCNH2 (Homo sapiens, UniProt Q12809); assay: Inhibition of human ERG expressed in CHO cells at holding potential of -80 mV by whole cell Qpatch assay; format: cell-based
Chain of Voltage-gated inwardly rectifying potassium channel KCNH2 (Q12809 whole entry): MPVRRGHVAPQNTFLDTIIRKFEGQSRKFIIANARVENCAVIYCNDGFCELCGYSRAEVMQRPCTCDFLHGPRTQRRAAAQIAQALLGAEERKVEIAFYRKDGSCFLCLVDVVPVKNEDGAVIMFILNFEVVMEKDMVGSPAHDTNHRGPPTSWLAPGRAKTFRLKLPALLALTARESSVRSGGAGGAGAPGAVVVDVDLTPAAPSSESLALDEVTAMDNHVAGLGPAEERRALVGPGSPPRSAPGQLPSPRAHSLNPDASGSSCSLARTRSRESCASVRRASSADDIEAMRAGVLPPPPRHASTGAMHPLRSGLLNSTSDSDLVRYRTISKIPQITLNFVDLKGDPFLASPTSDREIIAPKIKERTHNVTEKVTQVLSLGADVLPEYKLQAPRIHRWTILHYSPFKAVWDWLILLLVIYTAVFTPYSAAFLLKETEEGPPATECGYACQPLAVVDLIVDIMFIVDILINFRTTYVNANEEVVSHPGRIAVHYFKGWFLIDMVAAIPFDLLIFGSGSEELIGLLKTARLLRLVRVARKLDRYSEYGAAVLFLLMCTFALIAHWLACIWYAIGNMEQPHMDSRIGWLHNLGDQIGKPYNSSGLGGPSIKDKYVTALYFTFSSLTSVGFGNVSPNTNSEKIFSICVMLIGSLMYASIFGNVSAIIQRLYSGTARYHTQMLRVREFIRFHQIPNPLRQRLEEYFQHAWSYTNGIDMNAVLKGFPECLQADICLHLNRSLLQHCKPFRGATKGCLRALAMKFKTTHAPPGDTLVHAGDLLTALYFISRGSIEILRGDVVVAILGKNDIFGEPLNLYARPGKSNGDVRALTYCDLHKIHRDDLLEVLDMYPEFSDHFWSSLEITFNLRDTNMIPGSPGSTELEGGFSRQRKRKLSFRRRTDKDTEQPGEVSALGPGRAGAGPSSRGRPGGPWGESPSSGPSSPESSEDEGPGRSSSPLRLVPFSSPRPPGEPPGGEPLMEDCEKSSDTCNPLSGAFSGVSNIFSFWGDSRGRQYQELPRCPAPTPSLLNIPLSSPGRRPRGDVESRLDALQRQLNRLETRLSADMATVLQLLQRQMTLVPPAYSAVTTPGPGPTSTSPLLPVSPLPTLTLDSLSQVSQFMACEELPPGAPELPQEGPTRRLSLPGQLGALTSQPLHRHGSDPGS

Staphylococcus aureus [6] = assay: Antibacterial activity against vancomycin-intermediate methicillin-resistant Staphylococcus aureus Mu50 infected in BALB/c mouse assessed as decrease in bacterial survival in mouse kidney at 0.1 to 0.4 mg, ip bid administered 4.5 days before 24 hrs bacterial infection measured after 90 hrs; format: functional, organism-based
Procedure, shortened: (§2)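 6–8-week-old female BALB/c mice (SPF) dosed intraperitoneally twice daily over 4.5 d at 0.1 or 0.4 mg/bid. Pre-treatment started before infection; post-treatment started 6 h after infection. Vancomycin and linezolid controls given as pre-treatment at 0.4 mg/bid. Retro-orbital inoculation: Mu50 1.1 × 10⁹ CFU, NRS271 1.8 × 10⁸ CFU. Kidneys and livers homogenised in PBS/0.01% Triton X-100 and plated on TSA for CFU.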

Staphylococcus aureus [7] = assay: Antibacterial activity against vancomycin-intermediate methicillin-resistant Staphylococcus aureus Mu50 infected in BALB/c mouse assessed as decrease in bacterial survival in mouse kidney at 0.1 to 0.4 mg, ip bid administered 4.5 days after 6 hrs bacterial infection measured after 90 hrs; format: functional, organism-based; procedure, shortened: as §2
Staphylococcus aureus [8] = assay: Antibacterial activity against methicillin/linezolid-resistant Staphylococcus aureus NRS271 infected in BALB/c mouse assessed as decrease in bacterial survival in mouse liver at 0.1 to 0.4 mg, ip bid administered 4.5 days before 24 hrs bacterial infection measured after 90 hrs; format: functional, organism-based; procedure, shortened: as §2
Staphylococcus aureus [9] = assay: Antibacterial activity against wild type Staphylococcus aureus Newman infected in BALB/c mouse assessed as decrease in bacterial survival in mouse liver at 0.4 mg, ip bid administered 4.5 days before 12 hrs bacterial infection measured after 90 hrs relative to control; format: functional

CN(C/C=C/C=C/c1ccc(C(F)(F)F)cc1F)Cc1ccc2c(c1)OCO2.Cl
pIC50 (Staphylococcus aureus [1]): 8.60 | fold change (FC) [2]: 10.9 | Survival [3]: 2.33% | pIC50 (Staphylococcus aureus [4]): 7.89 | pIC50 [5]: 4.85 | Activity (Staphylococcus aureus [6]): Active | Activity (Staphylococcus aureus [7]): Active | Activity (Staphylococcus aureus [8]): inactive | Activity (Staphylococcus aureus [9]): 98.74%
